MrgX1 antagonist = human MrgX1 receptor antagonism, primary screen; Q96LB2; MRGX1-HEK293 calcium flux, Fluo-4, BAM8-22 antagonism; active compounds read low; B-score at 10 µM; 310,000 compounds, 1.3% hits; AID 588676;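 active means calcium-response B-score plate-corrected more than 3 library SD below zero, starting fluorescence within 5 deviations, no agonist response on first addition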;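 further: peak minus trough fluorescence over baseline after final BAM8-22 challenge near maximal dose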
MrgX1 agonist = activates human MrgX1 receptor signaling. Q96LB2. MrgX1-HEK293 cells, Fluo-4 calcium fluorescence, agonist mode; active compounds read high. B-score at 10 µM. 310,000 compounds, 0.44% hits. AID 588627;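 active means calcium response B-score plate-corrected fluorescence ratio at least 3 library SD, with starting fluorescence B-score inside 5 SD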
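Test system: Stable human MrgX1 HEK293 cell line | Schedule: Overnight plating before 1 h dye loading | Read-out basis: Baseline-normalised fluorescence change ratio, B-scored | Detection: Kinetic calcium dye fluorescence, Fluo-4 NW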
RGS4 inh = inhibitors of human RGS4; HEK293 M3R/RGS4 inducible, Fluo-4 calcium flux; active compounds read high; triggered by carbachol at its EC20; B-score at 10 µM; 310,000 compounds, 0.45% hits;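 active means B-score, a plate-corrected calcium signal, over three deviations above library mean, with baseline fluorescence within five deviations of library mean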;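 further: RGS4 expression induced by doxycycline in cells with stable M3 receptor; B-score is computed from the integrated fluorescence ratio over baseline after carbachol; higher B-score means a larger calcium signal and so more RGS4 inhibition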
Target sequence (P49798 whole entry, looked up): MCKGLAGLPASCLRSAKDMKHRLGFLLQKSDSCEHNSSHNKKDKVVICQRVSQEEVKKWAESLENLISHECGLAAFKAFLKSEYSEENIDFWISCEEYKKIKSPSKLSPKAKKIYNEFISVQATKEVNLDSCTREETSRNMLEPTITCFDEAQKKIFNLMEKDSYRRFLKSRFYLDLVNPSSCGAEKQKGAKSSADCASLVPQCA
MrgX1 PAM = human MrgX1 positive allosteric modulation, primary screen | Q96LB2 | MrgX1-HEK293, Fluo-4 calcium flux, FDSS; active compounds read high | B-score at 10 µM | 310,000 compounds, 0.63% hits | AID 588675;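 active means plate-corrected calcium response at least 3 library SD above typical, normal starting fluorescence, not activating the receptor alone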;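 further: compound read alongside a low EC10 to EC30 dose of BAM8-22 agonist; peak minus trough fluorescence over baseline measured at the second addition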
RGS4 act = RGS4 potentiation or activation. HEK293 M3R/inducible RGS4, carbachol calcium flux Fluo4; active compounds read low. B-score at 10 µM. 310,000 compounds, 0.92% hits;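 active means B-score of the integrated calcium signal more than 4 SD below the library mean, with starting fluorescence not abnormally high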;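 further: negative B-score means reduced calcium response which marks RGS4 activation or potentiation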
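Detection: kinetic calcium fluorescence imaging with Fluo4-AM dye, 2 µM / Material: HEK293 cells with stable M3R and inducible RGS4 / Schedule: recording 10 s baseline at 1 Hz, 100 s post-agonist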
Kir21 block = blocks the mouse Kir2.1 inward-rectifier potassium channel. P35561. 310,000 compounds, 0.85% hits. AID 1672. HEK293-Kir2.1, FluxOR thallium flux fluorescence; active compounds read low. B-score at 10 µM;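 active means fluorescence ratio B-score at or below minus 3 SD of library scores, with starting-brightness B-score within 2 SD, cut at about -4.2 in these data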;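 further: channel flux triggered by added potassium and thallium sulfate stimulus; B-score of peak minus minimum fluorescence over baseline after thallium stimulus; more negative B-score means stronger Kir2.1 block with less thallium influx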
Target sequence (P35561 whole entry, looked up): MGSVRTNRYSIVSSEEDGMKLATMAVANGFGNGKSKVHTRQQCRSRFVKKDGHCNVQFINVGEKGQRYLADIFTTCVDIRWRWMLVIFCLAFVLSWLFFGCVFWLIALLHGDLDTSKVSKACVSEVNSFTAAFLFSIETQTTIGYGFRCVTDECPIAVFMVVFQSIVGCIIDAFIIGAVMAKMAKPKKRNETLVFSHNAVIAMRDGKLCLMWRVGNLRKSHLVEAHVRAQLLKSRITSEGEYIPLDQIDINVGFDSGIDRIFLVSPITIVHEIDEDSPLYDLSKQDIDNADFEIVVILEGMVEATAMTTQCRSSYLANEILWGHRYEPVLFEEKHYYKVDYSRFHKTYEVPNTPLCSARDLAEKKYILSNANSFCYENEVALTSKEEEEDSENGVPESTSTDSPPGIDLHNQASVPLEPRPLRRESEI
MrgX1 allo conf = human MrgX1 positive allosteric modulation, re-confirmation; MrgX1-HEK293, Fluo-4 calcium fluorescence, FDSS; shares compounds with MrgX1 PAM; 1,200 compounds, 13% hits; activation (ratio percentage), % at 10 µM;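 active means ratio at least 3 SD above the weak peptide control, stable starting fluorescence, no direct agonism earlier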;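 further: compound followed by low BAM8-22 agonist challenge near EC20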
HEK293 Ca flux = MrgX1 antagonist counter-screen hit in parental HEK293 cells; shares compounds with MrgX1 antagonist; Fluo-4 calcium fluorescence, FDSS; fluorescence ratio F(max-min)/F0 at 10 µM; 4,000 compounds, 2% hits; AID 624111;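 active means duplicate-averaged calcium fluorescence ratio at least three times the standard deviation of buffer wells, a nonspecific response in parental cells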
HEK293 Ca counter = MrgX1 allosteric activator counter-screen hit in parental HEK293 cells | shares compounds with MrgX1 antagonist | parental HEK293 calcium flux, Fluo-4 fluorescence ratio; active compounds read high | fluorescence ratio F(max-min)/F0 at 10 µM | 4,000 compounds, 0.4% hits | AID 624114;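 active means calcium fluorescence ratio, averaged over duplicates, at least 3 SD of the buffer-well ratio, meaning a nonspecific response in receptor-free cells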;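 further: untransfected parental HEK293 lacking MrgX1 used as counterscreen for MrgX1 allosteric activators; fluorescence change taken during the second addition on a kinetic imager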
HEK293 Ca cntr2 = activity in parental HEK293 cells lacking MrgX1 receptor; shares compounds with MrgX1 antagonist; Fluo-4 calcium fluorescence (FDSS); active compounds read high; fluorescence ratio F(max-min)/F0 at 10 µM; 4,000 compounds, 8.7% hits;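 active means calcium fluorescence ratio at least three times the spread of buffer wells, meaning a non-specific response in parental cells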
The depositor's hits bear a star; i = inactive; · = not tested or not shown. Shown are actives, neighbours in structure and some others; about 4.1% of the full set was active somewhere.

SMILES	MrgX1 antagonist	MrgX1 agonist	RGS4 inh	MrgX1 PAM	RGS4 act	Kir21 block	MrgX1 allo conf	HEK293 Ca flux	HEK293 Ca counter	HEK293 Ca cntr2
COc1ccc(NC2CCCN(C(=O)CCN3Cc4ccccc4C3=O)C2)cc1 (centres undefined)	i	i	i	i	i	-0.11	·	·	·	·
Cc1cccc(/C=C/C(=O)c2ccc(NC3=NCCCS3)cc2)c1	i	i	i	i	i	-0.01	·	·	·	·
Cc1cccc(S(=O)(=O)c2c(C)cc(C)[nH]c2=O)c1	i	i	i	i	i	0.64	·	·	·	·
Cc1ccc(OCCCNCCO)c(Br)c1	i	i	i	7.5*	i	0.48	i	i	i	i
Cc1scc(C(=O)N/N=C/c2ccc(OCC(C)C)cc2)c1C	i	i	i	i	i	1.9	·	·	·	·
CC1(C)C2CC[C@]3(C)C(CC=C4[C@@H]5C[C@@](C)(CO)[C@@H](O)C[C@]5(C(=O)O)CC[C@]43C)[C@@]2(C)CC[C@@H]1O (some centres undefined)	i	i	i	i	i	0.01	·	·	·	·
CCOc1ccccc1NC(=O)Nc1ccc(Br)cn1	i	i	i	i	i	1.7	·	·	·	·
CS(=O)(=O)Nc1ccc(-c2ccc(/C=C3\SC(N)=NC3=O)o2)cc1	i	i	i	i	i	3.1	·	·	·	·
Nc1nc2n(n1)C(c1cccc(Br)c1)CC(c1ccc(F)cc1)N2 (centres undefined)	i	i	i	i	i	1.4	·	·	·	·
CC(=O)c1ccc2c(c1)OCCOCCOCCOCCO2	i	i	i	i	i	0	·	·	·	·
CC(=Nc1cccc(C)c1)c1sc2ccccc2c1O	i	i	i	8.1*	i	-1.2	i	i	i	57*
Cc1cccc2cc(CN(C(=O)c3cnccn3)C3CCCCC3)c(Cl)nc12	i	i	i	20*	i	1.8	i	i	i	i
CCCOc1ccc(C(C)=O)cc1CC(C(N)=O)C(N)=O	i	i	i	i	i	0.44	·	·	·	·
O=C1CC(NCc2ccc(F)cc2)C(=O)N1c1ccccc1 (centres undefined)	i	i	i	8.1*	i	-0.13	i	i	i	i
Cc1sc2ncnc(N3CCCC(C)C3)c2c1C (centres undefined)	i	i	i	28*	i	0.21	25%*	i	i	i
Cc1ccccc1Nc1ccc([N+](=O)[O-])cn1	i	i	i	i	i	0.94	·	·	·	·
O=c1c(-c2ccccc2)[n+]([O-])c2ccccc2n1O	i	i	i	21*	i	-0.13	12%*	i	i	i
Cc1cccc(N(CC(=O)NC2CC2)S(=O)(=O)c2ccc(Cl)cc2)c1	i	i	i	i	i	-0.08	·	·	·	·
CCOc1ccc(CCNC(=O)C2CCN(c3nnc(-n4cccc4)s3)CC2)cc1	i	i	i	i	i	0	·	·	·	·
O=C(NCCCn1cccn1)C1CCC(=O)N(Cc2cccc(C(F)(F)F)c2)C1 (centres undefined)	i	i	i	7.8*	i	1.6	i	i	i	i
COc1ccc(OC)c(-n2c(-c3cccc(C)c3)n[nH]c2=S)c1	i	i	i	i	i	-0.42	·	·	·	·
Cc1ccc(C2=NC3(CCCCC3)NC2=S)cc1	i	i	i	i	i	0.06	·	·	·	·
C=CCN(CC=C)C(=S)NC(=O)c1ccc(C)c(Br)c1	i	i	i	8.3*	i	-0.03	i	i	i	i
NS(=O)(=O)c1ccc(NC(=O)CSc2ncccn2)cc1	i	i	i	16*	i	2.2	i	i	i	i
COc1cccc(CNc2cccc(C(F)(F)F)c2)c1O	i	i	i	36*	i	1.6	10%*	i	i	i
SMILES	MrgX1 antagonist	MrgX1 agonist	RGS4 inh	MrgX1 PAM	RGS4 act	Kir21 block	MrgX1 allo conf	HEK293 Ca flux	HEK293 Ca counter	HEK293 Ca cntr2
COc1ccccc1C(=O)NCC(=O)NCC1(N2CCCCC2)CCCCC1	i	i	i	i	i	-0.82	·	·	·	·
O=C(CSc1nnc(CNC(=O)c2ccccc2F)o1)NC1CCCCC1	i	i	i	6.5*	i	-1.1	i	i	i	i
Cc1cccc(N=C2NC(=O)/C(=C3/C(=O)N(C)c4ccccc43)S2)c1C	i	i	i	7.3*	i	0.32	i	i	i	i
CCOC(=O)c1sc(NS(=O)(=O)c2ccccc2Cl)nc1C	i	i	i	12*	i	-0.53	i	i	i	i
CSC1=NSC2=NC(=O)/C(=C\c3ccc(OC(=O)c4ccco4)cc3)C(=N)N12	i	i	i	41*	i	-0.62	i	i	i	i
Cc1ccccc1OC(C)C(=O)NCCC1=CCCCC1 (centres undefined)	i	i	i	11*	i	-8.9*	i	i	i	i
CCCCS(=O)CC(CS(=O)CCCC)OC(=O)c1ccccc1 (centres undefined)	i	i	i	i	i	0.01	·	·	·	·

From PubChem BioAssay
